Measurements reported in ChEMBL document CHEMBL4819156, “Synthesis of novel 1H-Pyrazolo[3,4-b]pyridine derivatives as DYRK 1A/1B inhibitors” (Bioorg Med Chem Lett, 2021).
Calls of active or inactive are those of the source. The rule behind the calls is not given here.

Legend:
[1] = target: Dual specificity tyrosine-phosphorylation-regulated kinase 1B (Homo sapiens, UniProt Q9Y463); assay: Inhibition of DYRK1B (unknown origin)
[2] = target: Dual specificity tyrosine-phosphorylation-regulated kinase 1A (Homo sapiens, UniProt Q13627); assay: Inhibition of DYRK1A (unknown origin)
RKO = assay: Cytotoxicity against human RKO cells assessed as reduction in cell viability; assay type: functional, cell-based
HCT-116 [3] = assay: Cytotoxicity against human HCT116 cells assessed as reduction in cell viability; assay type: functional, cell-based
DLD-1 [4] = assay: Cytotoxicity against human DLD-1cells assessed as reduction in cell viability; assay type: functional, cell-based
SW-620 [5] = assay: Cytotoxicity against human SW-620 cells assessed as reduction in cell viability; assay type: functional, cell-based
SW480 [6] = assay: Cytotoxicity against human SW480 cells assessed as reduction in cell viability; assay type: functional, cell-based
COLO 205 = assay: Cytotoxicity against human COLO205 cells assessed as reduction in cell viability; assay type: functional, cell-based
HT-29 = assay: Cytotoxicity against human HT29 cells assessed as reduction in cell viability; assay type: functional, cell-based
LoVo = assay: Cytotoxicity against human LOVO cells assessed as reduction in cell viability; assay type: functional, cell-based
HCT-15 = assay: Cytotoxicity against human HCT15 cells assessed as reduction in cell viability; assay type: functional, cell-based
LS174T = assay: Cytotoxicity against human LS174T cells assessed as reduction in cell viability; assay type: functional, cell-based
HCT-116 [7] = assay: Induction of autophagic cell death in human HCT-116 cells assessed as multi-vesicle formation; assay type: functional, cell-based
DLD-1 [8] = assay: Induction of autophagic cell death in human DLD-1 cells assessed as multi-vesicle formation; assay type: functional, cell-based
SW480 [9] = assay: Anticancer activity against human SW480 cells assessed decrease in viable cells at 5 uM measured after 10 days by calcein AM staining based 3D spheroid assay; assay type: functional, cell-based; settings: time 10.0 day
Procedure, shortened: (§1)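 3D spheroids grown in poly-HEMA-coated U-bottom wells. Compound added at days 3, 5 and 7. Cells were stained with Hoechst33342 for nuclei, calcein AM for live cells and ethidium homodimer-1 for dead cells. Images were taken on day 10 at 50×.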

SW480 [10] = assay: Anticancer activity against human SW480 cells assessed decrease in nuclei size at 5 uM measured after 10 days by Hoechst33342 staining based 3D spheroid assay; assay type: functional, cell-based; settings: time 10.0 day; procedure, shortened: as §1
SW480 [11] = assay: Anticancer activity against human SW480 cells assessed dead cells at 5 uM measured after 10 days by Ethidium Homodimer-1 staining based 3D spheroid assay; assay type: functional, cell-based; settings: time 10.0 day; procedure, shortened: as §1
SW-620 [12] = assay: Anticancer activity against human SW-620 cells assessed decrease in viable cells at 5 uM measured after 10 days by calcein AM staining based 3D spheroid assay; assay type: functional, cell-based; settings: time 10.0 day; procedure, shortened: as §1
SW-620 [13] = assay: Anticancer activity against human SW-620 cells assessed decrease in nuclei size at 5 uM measured after 10 days by Hoechst33342 staining based 3D spheroid assay; assay type: functional, cell-based; settings: time 10.0 day; procedure, shortened: as §1
SW-620 [14] = assay: Anticancer activity against human SW-620 cells assessed dead cells at 5 uM measured after 10 days by Ethidium Homodimer-1 staining based 3D spheroid assay; assay type: functional, cell-based; settings: time 10.0 day; procedure, shortened: as §1
Colon cancer cell line = assay: Cytotoxicity against patient-derived human colon cancer organoids assessed as reduction of crypt size and disruption of intact organoid structure at 10 uM measured after 5 days by Celltiter-glo luminescent assay relative to control; assay type: functional, cell-based; settings: time 5.0 day

Chain of Dual specificity tyrosine-phosphorylation-regulated kinase 1B (Q9Y463 whole entry): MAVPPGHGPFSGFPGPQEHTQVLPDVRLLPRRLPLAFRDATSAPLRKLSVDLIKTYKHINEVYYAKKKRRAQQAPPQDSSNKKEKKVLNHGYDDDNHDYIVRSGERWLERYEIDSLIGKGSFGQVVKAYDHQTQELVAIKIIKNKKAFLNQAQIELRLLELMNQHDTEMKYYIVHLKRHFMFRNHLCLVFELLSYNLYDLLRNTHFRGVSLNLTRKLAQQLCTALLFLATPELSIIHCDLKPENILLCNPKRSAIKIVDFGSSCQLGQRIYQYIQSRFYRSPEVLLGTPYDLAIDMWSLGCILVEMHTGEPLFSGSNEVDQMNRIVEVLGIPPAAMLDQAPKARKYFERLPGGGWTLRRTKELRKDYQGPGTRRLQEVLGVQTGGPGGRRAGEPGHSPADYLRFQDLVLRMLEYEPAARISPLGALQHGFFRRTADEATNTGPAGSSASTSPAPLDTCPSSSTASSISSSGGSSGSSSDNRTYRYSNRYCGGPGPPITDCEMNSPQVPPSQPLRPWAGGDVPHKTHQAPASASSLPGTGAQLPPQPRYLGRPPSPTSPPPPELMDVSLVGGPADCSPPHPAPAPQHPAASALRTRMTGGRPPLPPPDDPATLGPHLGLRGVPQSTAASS

SMILES	IC50 [1] [nM]	IC50 [2] [nM]	also measured
CS(=O)(=O)Nc1ccc(-c2cnc3[nH]nc(-c4ccc(O)cc4)c3c2)cc1	5		
Brc1cnc2[nH]nc(-c3ccc4cc[nH]c4c3)c2c1	615		
COc1ccc(-c2n[nH]c3ncc(Nc4cccc(O)c4)cc23)cc1	31	33	
Oc1ccc(-c2cnc3[nH]nc(-c4ccccc4)c3c2)cc1	56	44	
COc1ccc(-c2cnc3[nH]nc(-c4cccc(NC(C)=O)c4)c3c2)cc1OC	287	632	
Brc1cnc2[nH]nc(-c3cncnc3)c2c1	4040	92	
O=[N+]([O-])c1cccc(-c2n[nH]c3ncc(Br)cc23)c1	> 5000		
Nc1cccc(-c2n[nH]c3ncc(Br)cc23)c1	635		
CC(=O)Nc1cccc(-c2n[nH]c3ncc(Br)cc23)c1	257	638	
Brc1cnc2[nH]nc(-c3ccccc3)c2c1	2040		
COc1cccc(-c2n[nH]c3ncc(Br)cc23)c1	> 5000		
CC(=O)Nc1ccc(-c2n[nH]c3ncc(Br)cc23)cc1	568	1110	
COc1ccc(-c2n[nH]c3ncc(-c4ccc(NC(C)=O)cc4)cc23)cc1	7	8	
COc1ccc(-c2n[nH]c3ncc(-c4ccc(NC(N)=O)cc4)cc23)cc1	2		
COc1cccc(-c2n[nH]c3ncc(Nc4ccccc4)cc23)c1	575	2820	
CC(=O)Nc1cccc(-c2n[nH]c3ncc(-c4ccc(O)c(O)c4)cc23)c1	29	24	
CC(=O)Nc1ccc(-c2cnc3[nH]nc(-c4ccc(O)cc4)c3c2)cc1	13		
O=C(O)c1ccc(-c2n[nH]c3ncc(Br)cc23)cc1	1050		
O=[N+]([O-])c1ccc(-c2n[nH]c3ncc(Br)cc23)cc1	> 5000		

SMILES	IC50 [1] [nM]	IC50 [2] [nM]	also measured
NC(=O)Nc1ccc(-c2cnc3[nH]nc(-c4ccc(O)cc4)c3c2)cc1	10		
COc1ccc(-c2n[nH]c3ncc(Nc4ccccc4)cc23)cc1	188	365	
Oc1ccc(-c2n[nH]c3ncc(Br)cc23)cc1	87	56	
Brc1cnc2[nH]nc(-c3cnn(Cc4ccccc4)c3)c2c1	121		
COc1ccc(-c2n[nH]c3ncc(Br)cc23)cc1	54		
COc1cccc(-c2n[nH]c3ncc(Nc4cccc(O)c4)cc23)c1	191	950	
COc1ncc(-c2n[nH]c3ncc(-c4ccc(OC)c(OC)c4)cc23)cn1	167	299	
COc1ncc(-c2n[nH]c3ncc(Br)cc23)cn1	141		
COc1ncc(-c2n[nH]c3ncc(-c4ccc(O)c(O)c4)cc23)cn1	15		
COc1ccc(-c2n[nH]c3ncc(Nc4cc(C(F)(F)F)cc(C(F)(F)F)c4)cc23)cc1	1270	3550	
Oc1cccc(-c2cnc3[nH]nc(-c4cccc(O)c4)c3c2)c1	39	213	
COc1ccc(-c2n[nH]c3ncc(Nc4cccc(OCc5ccccc5)c4)cc23)cc1	309	309	
c1ccc(-c2cnc3[nH]nc(-c4ccccc4)c3c2)cc1	> 5000	> 5000	
COc1ccc(-c2n[nH]c3ncc(-c4ccc(OC)c(OC)c4)cc23)cc1	97	75	
COc1cccc(-c2n[nH]c3ncc(Nc4cccc(OCc5ccccc5)c4)cc23)c1	3680	> 5000	
Oc1ccc(-c2cnc3[nH]nc(-c4ccc(O)cc4)c3c2)cc1	6	5	
Oc1ccc(-c2n[nH]c3ncc(-c4ccc(O)c(O)c4)cc23)cc1			IC50 (RKO): 1100 nM; IC50 (HCT-116 [3]): 1570 nM; IC50 (DLD-1 [4]): 2450 nM; IC50 (SW-620 [5]): 3970 nM; IC50 (SW480 [6]): 4130 nM; IC50 (COLO 205): 6220 nM; IC50 (HT-29): 10900 nM; IC50 (LoVo): 19100 nM; IC50 (HCT-15): 20100 nM; IC50 (LS174T): 37500 nM; Activity (HCT-116 [7]): Active; Activity (DLD-1 [8]): Active; Activity (SW480 [9]): Active; Activity (SW480 [10]): Active; Activity (SW480 [11]): Active; Activity (SW-620 [12]): Active; Activity (SW-620 [13]): Active; Activity (SW-620 [14]): Active; Activity (Colon cancer cell line): Active
Brc1cnc2[nH]nc(-c3ccsc3)c2c1	736		
